# In paper PMC5693771 (Bioorganic & medicinal chemistry letters, 2017):
# “Also recorded” adds a separate entry of the source.
# Tests used:
# [1] = tested on: HCV genotype 1b RNA replication; test: HCV genotype 1b subgenomic replicon assay in Huh-7 cells; assay type: cell-based, Hepatitis C virus (HCV); details: for EC90: Hepatitis C virus, GETYPE1B, Huh-7, read-out: Anti HCV activity EC90
# Procedure, shortened: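 Each assay was run in replicate. Values are the mean and SD of three replicates.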
# Huh-7 cells = test: Cytotoxicity in Huh-7 cells; assay type: cell-based; details: all four tested cell lines (Huh-7, PBM, CEM, Vero)
SMILES,EC90 [1] [µM],other results
O=c1ccn([C@@H]2O[C@H](CO)[C@@H](O)C2(Br)Br)c(=O)[nH]1 [Compound 10a],–,"Concentration up to which no antiviral (anti-HCV) activity was shown ([1]; HCV genotype 1b replicon, Huh-7 cells): > 33 µM"
Nc1ccn([C@@H]2O[C@H](CO)[C@@H](O)C2(Br)Br)c(=O)n1 [Compound 10b],> 10,–
CC(C)OC(=O)[C@H](C)N[P@](=O)(OC[C@H]1O[C@@H](n2ccc(=O)[nH]c2=O)C(Br)(Br)[C@@H]1O)Oc1ccccc1 [Compound 13a],–,Cellular toxicity (in words) (Huh-7 cells): non-toxic; also recorded: no observed toxicity
CC(C)OC(=O)[C@H](C)N[P@](=O)(OC[C@H]1O[C@@H](n2cnc3c(N)ncnc32)C(Br)(Br)[C@@H]1O)Oc1ccccc1 [Compound 13c],> 10,–
CC(C)OC(=O)[C@H](C)N[P@](=O)(OC[C@H]1O[C@@H](n2cnc3c(=O)[nH]c(N)nc32)C(Br)(Br)[C@@H]1O)Oc1ccccc1 [Compound 13d],> 10,–
